Arr AP2 block: inhibitors of human beta-arrestin and AP2 interaction; FITC-arrestin peptide / GST-AP2 beads, flow cytometry; AP2 beta2 appendage carries R879A mutation; inhibition, % at 10 µM; actives 0.31% (n = 340,000);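 active = inhibition above a set limit, near 3 SD of compounds lacking own fluorescence, cut at about 54% in these data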;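 also: plate controls were DMSO wells for no effect and 5 µM unlabelled arrestin peptide for full effect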
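Material – GST-tagged AP2 beta2-adaptin appendage (R879A) on 4 µm glutathione beads · Probe or stimulus – fluorescein-tagged arrestin peptide at 50 nM final · Timing – 12 min plus 1 h, RT · Detection – bead flow cytometry, FITC channel · Read-out basis – inhibition as reduced fluorescein signal on beads, percent · Medium – PBS plus Tween 20 (0.05%) and BSA (0.1%)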
Beta2AR agonist: activates human beta-2 adrenergic receptor causing internalization; Am2.2-beta2AR cells, FAP receptor internalization, flow cytometry; response, % (concentration not given with the values); actives 0.43% (n = 340,000); AID 504454;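 active = response above a set limit, near 3 SD of response in nonfluorescent compounds, cut at about 42% in these data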
MBD2 DNA inh: inhibitors of human MBD2 binding to methylated oligonucleotide; AID 686964; actives 0.31% (n = 370,000); TR-FRET; inhibition, % at 4.4 µM; in the data active = inhibition above about 13%
UHRF1 MBD2 ctr: blocks human UHRF1 binding to methylated DNA. UHRF1 binding to methylated oligo, TR-FRET. inhibition, % at 4.4 µM. actives 0.75% (n = 370,000). AID 687016; in the data active = inhibition above about 21%;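 also: UHRF1 SRA domain binding a hemimethylated CpG hairpin DNA probe; 0% = median of test compound wells and 100% = reference inhibitor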
Target sequence (Q96T88 whole entry, looked up, the tested form may be a part): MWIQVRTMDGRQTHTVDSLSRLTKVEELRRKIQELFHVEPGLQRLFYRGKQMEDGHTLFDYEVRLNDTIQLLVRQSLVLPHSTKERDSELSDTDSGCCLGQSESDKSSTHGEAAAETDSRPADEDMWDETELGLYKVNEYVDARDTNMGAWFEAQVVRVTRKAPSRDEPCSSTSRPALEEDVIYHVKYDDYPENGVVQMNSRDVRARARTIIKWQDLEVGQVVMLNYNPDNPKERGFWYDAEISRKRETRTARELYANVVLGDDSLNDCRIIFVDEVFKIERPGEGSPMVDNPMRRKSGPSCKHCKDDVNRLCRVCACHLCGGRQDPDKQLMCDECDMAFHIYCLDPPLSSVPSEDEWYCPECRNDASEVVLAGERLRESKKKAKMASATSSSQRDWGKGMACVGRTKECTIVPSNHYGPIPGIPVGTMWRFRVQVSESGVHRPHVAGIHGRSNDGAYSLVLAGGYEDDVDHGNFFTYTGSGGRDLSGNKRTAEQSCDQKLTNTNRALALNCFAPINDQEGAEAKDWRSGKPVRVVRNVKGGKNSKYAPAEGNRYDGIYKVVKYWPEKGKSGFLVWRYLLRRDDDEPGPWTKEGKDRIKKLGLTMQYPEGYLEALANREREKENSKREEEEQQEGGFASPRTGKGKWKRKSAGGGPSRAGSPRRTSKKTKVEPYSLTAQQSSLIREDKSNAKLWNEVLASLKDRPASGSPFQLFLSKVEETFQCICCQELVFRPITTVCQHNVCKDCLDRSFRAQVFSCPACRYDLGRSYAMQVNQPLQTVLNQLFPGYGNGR
Rin1-Abl PPI inh: inhibitors of human Rin1-Abl protein interaction; actives 0.4% (n = 360,000); TR-FRET Rin1/Abl binding, biochemical; P00519+Q13671; inhibition, % at 7.35 µM; in the data active = inhibition above about 5%, passing the limit was not always enough
ABHD5-PLIN5 inh: inhibitors of human ABHD5-perilipin-5 interaction. AID 602281. Q00G26+Q8WTS1. actives 0.78% (n = 360,000). Split G. princeps luciferase complementation, luminescence, 4 h. inhibition, % at 4 µM;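 active = inhibition above the mean inhibition across every tested compound plus 3 SD, cut at about 22% in these data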;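 also: 0% = DMSO only wells and the 100% control is not disclosed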
An asterisk follows results filed as active; . = not tested or not shown. Most compounds without a hit are left out; they make up all but 2.5% or so of the library.

SMILES	Arr AP2 block	Beta2AR agonist	MBD2 DNA inh	UHRF1 MBD2 ctr	Rin1-Abl PPI inh	ABHD5-PLIN5 inh
CN(Cc1cccc(F)c1)C(=O)C1CC(=O)N(c2ccc3c(c2)OCCO3)C1 (centres undefined)	-7	-9	5	60*	4	2
O=C(Nc1cccnc1)NC1CCCCC1	12	0	3	25*	4	-5
COc1cccc(N2CCN(CC(=O)NCc3cccc(OC)c3OC)CC2)c1	.	.	8	2	.	.
O=C(O)c1cccc(S(=O)(=O)NCC(=O)N2CCN(c3ccccn3)CC2)c1	.	.	1	2	.	.
CCN(CC(=O)Nc1ccc(NC(C)=O)cc1)C(=O)c1ccc(N(C)S(=O)(=O)c2ccc(C)cc2)cc1	-5	0	-1	42*	-2	-7
CCCC(=O)Nc1ccc2c(c1)C(=O)N(C)[C@H]1CC[C@@H](CC(=O)OC)O[C@@H]1CO2	.	.	-1	0	.	.
CCC(CO)Nc1cccc2c1S(=O)(=O)N(Cc1cn(Cc3cccc(C(F)(F)F)c3)nn1)Cc1ccccc1O2 (centres undefined)	.	.	4	10	.	.
O=C(CCN1C(=O)C2C3C=CC(C4CC34)C2C1=O)OCC(=O)c1ccccc1 (centres undefined)	-11	-9	9	4	-3	0
CCOC(=O)c1ccc(NC(=O)CNNC(=O)COc2ccccc2C)cc1	-1	-4	-1	-1	7	-3
C[C@@H]1CN([C@@H](C)CO)C(=O)CCCn2cc(nn2)CO[C@H]1CN(C)C(=O)NC1CCCCC1	.	.	8	21*	.	.
CCn1c(=S)[nH]c2scc(-c3cccs3)c2c1=O	9	11	4	2	-1	-11
COc1ccc(CCNS(=O)(=O)c2cccc3nsnc23)cc1OC	-6	-3	2	5	-2	-3
CCOc1ccc(N=Nc2ccc(O)c3ncccc23)cc1	35	23	-6	-4	2	3
CSc1ccc(C=Nn2c(-c3cc(C)[nH]n3)n[nH]c2=S)cc1	.	.	-7	1	.	.
O=c1c(Cl)c(Cl)cnn1-c1ccccc1	17	34	-1	5	3	10
COc1cccc(/C=C2\SC(=S)NC2=O)c1OS(=O)(=O)c1ccc(NC(C)=O)cc1	-2	77*	-1	4	-1	-3
COc1ccc(/C=C2\CC3(OC(=O)c4ccc(F)cc4)CCCN2C3)cc1 (centres undefined)	.	.	-2	-1	.	.
Cc1cc(NC(=O)C2CC2)ncc1NC(=O)c1ccccn1	-4	-13	2	22*	-1	-7
C=CCCC1(CCC)C(=O)/C(=C(\O)c2ccccc2)C(=O)C(CCC)=C1OC (centres undefined)	.	.	3	0	.	.
CCOP(=O)(OCC)c1nc(-c2cccc3ccccc23)oc1NCc1ccc(OC)cc1	16	4	9	24*	1	1
O=C1ON=C(c2cccc([N+](=O)[O-])c2)/C1=C/c1ccc(O)cc1	5	53*	-1	-3	2	2
CCCC(=O)N(c1ccc(C(=O)O)cc1)c1nc(-c2ccccc2)c(C)s1	0	13	13	41*	3	1
COCCNc1oc(/C=C/c2cccs2)nc1S(=O)(=O)c1ccccc1	.	.	1	53*	-3	4
O=C(NCCCc1ccccc1)OC1CCC12CCC(c1ccccc1)CC2 (centres undefined)	.	.	0	3	.	.
CCOC(=O)c1c(NC(=O)c2ccc(S(=O)(=O)N3CCOCC3)cc2)sc2c1CCN(C)C2	8	0	15*	17	-4	6
SMILES	Arr AP2 block	Beta2AR agonist	MBD2 DNA inh	UHRF1 MBD2 ctr	Rin1-Abl PPI inh	ABHD5-PLIN5 inh
Fc1ccc(Cn2nnnc2CN2CCN(C3CCCCC3)CC2)cc1	-5	-6	-4	48*	2	0
O=C(COC(=O)CCCNC(=O)c1ccc(Cl)cc1)NCc1ccccc1Cl	-11	1	3	0	-3	-2
CCCC#Cc1ccc(CC[C@H]2O[C@H]3CC[C@@H](CO)O[C@H]3C[C@H]2NC(=O)CN2CCOCC2)cc1	.	.	-3	7	.	.
COc1cc(/C=C(/C#N)C(=O)NC(C)c2ccccc2)cc(OC)c1O (centres undefined)	21	8	-6	-2	1	14
Cc1c(COC(=O)NC(C)C)c(COC(=O)NC(C)C)c2n1CS(=O)(=O)C2	.	.	4	26*	.	.
COc1ccc(-c2csc(C(O)c3ccc(F)cc3)n2)cc1OC (centres undefined)	.	.	2	4	-2	3
CCn1c(SCc2nc3sc(C(=O)O)c(C)c3c(=O)[nH]2)nc2ccccc21	3	3	7	25*	2	6
CCOC(=O)c1c(SCCN2CCCC2)n(-c2ccccc2)c(=S)n(-c2ccccc2)c1=O	11	53*	-1	0	2	22*
N#Cc1cc(Sc2ccccn2)c(Sc2ccccn2)cc1C#N	-8	58*	2	1	-5	16
CN(C)c1ccccc1-c1cc(NC=O)c2ncc(-c3cccc(C(F)(F)F)c3)n2c1	.	.	42*	14	-26	-3
O=C(C1CC12CCCC2)N1CCC(CO)(Cc2ccccc2Cl)CC1 (centres undefined)	-9	7	4	45*	4	1
CCn1cc(C(=O)NCCCN2CCN(C)CC2)c(=O)c2cc(S(=O)(=O)N3CCc4ccccc4C3)ccc21	-17	-1	-6	41*	6	3
O=c1c2c3c(sc2n(CCN2CCOCC2)c(=O)n1C1CCCCC1)CCCCC3	.	.	1	-2	.	.
O=C(CSc1cccc[n+]1[O-])Nc1cc2c(cc1Cl)C(=O)c1ccccc1C2=O	-2	23	3	3	-4	-10
CN1CCN(S(=O)(=O)c2cccc(C(=O)N3CCN(c4ccccc4)CC3)c2)CC1	-6	3	4	49*	0	4
COc1ccc(-c2nc3c(C)cc(Br)cn3c2CC2CCCCC2)cc1OC	.	.	10	23*	-15	3
COc1cc(C)cc(C(=O)O)c1C1=C(O)c2cccc(O)c2C(=O)C1=O	8	-3	-2	23*	1	1
COc1ccc(S[C@]2(C(=O)N(C)C)CC(=O)N(c3ccccc3)[C@@H]2c2ccc(OC)cc2)cc1	.	.	1	0	.	.
CCOC(=O)[C@]12CCCC=C1N(CCCOC)C(=O)[C@@H]2CC(=O)N1CCCC1	.	.	1	1	.	.
CCCCN1CCN(C(=O)C2CCCN(C(=O)c3ccc4c(c3)NC(=O)CS4)C2)CC1 (centres undefined)	.	.	2	1	.	.
Cc1cccc2c(=O)c(C(=O)N3CCCCCC3)c[nH]c12	4	-3	10	23*	2	-3
CS(=O)(=O)N1CCc2cc(C(=O)N3CCN(c4ccccc4F)CC3)ccc21	-4	-5	5	23*	4	-9

From PubChem BioAssay
